Tests used:
[1] = molecular target: Sigma non-opioid intracellular receptor 1 (Homo sapiens, UniProt Q99720); experiment: Binding affinity for Sigma opioid receptor was determined by using [3H](+)-3-(3-hydroxyphenyl)N-1-propyl-piperdine((+)-3-PPP) as radioligand
D(1A) dopamine receptor = D(1A) dopamine receptor (Mus musculus, UniProt Q61616); experiment: Binding affinity for Dopamine receptor D1 was determined by using [3H]SCH-23390 as radioligand
[2] = molecular target: T1, 5-hydroxytryptamine receptor 1A (Mus musculus, UniProt Q64264); experiment: Binding affinity for 5-hydroxytryptamine 1A receptor was determined by using [3H]8-OH-DPAT as radioligand
T1 sequence (Q64264 whole entry): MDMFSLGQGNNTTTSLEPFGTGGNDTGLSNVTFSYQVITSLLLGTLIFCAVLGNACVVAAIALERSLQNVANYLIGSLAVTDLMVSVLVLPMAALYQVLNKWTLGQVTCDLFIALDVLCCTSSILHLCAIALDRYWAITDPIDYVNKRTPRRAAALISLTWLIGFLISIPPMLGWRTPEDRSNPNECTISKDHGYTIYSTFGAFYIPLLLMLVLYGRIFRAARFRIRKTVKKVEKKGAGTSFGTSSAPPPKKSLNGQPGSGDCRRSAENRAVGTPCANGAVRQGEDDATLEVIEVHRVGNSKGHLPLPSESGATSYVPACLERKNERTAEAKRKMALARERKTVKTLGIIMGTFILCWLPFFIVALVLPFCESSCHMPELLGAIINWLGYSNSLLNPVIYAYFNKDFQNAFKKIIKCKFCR

[3] = molecular target: T2, 5-hydroxytryptamine receptor 2C (Rattus norvegicus, UniProt P08909); experiment: Binding affinity for 5-hydroxytryptamine 1C receptor was determined by using [3H]- mesulergine as radioligand
T2 sequence (P08909 whole entry): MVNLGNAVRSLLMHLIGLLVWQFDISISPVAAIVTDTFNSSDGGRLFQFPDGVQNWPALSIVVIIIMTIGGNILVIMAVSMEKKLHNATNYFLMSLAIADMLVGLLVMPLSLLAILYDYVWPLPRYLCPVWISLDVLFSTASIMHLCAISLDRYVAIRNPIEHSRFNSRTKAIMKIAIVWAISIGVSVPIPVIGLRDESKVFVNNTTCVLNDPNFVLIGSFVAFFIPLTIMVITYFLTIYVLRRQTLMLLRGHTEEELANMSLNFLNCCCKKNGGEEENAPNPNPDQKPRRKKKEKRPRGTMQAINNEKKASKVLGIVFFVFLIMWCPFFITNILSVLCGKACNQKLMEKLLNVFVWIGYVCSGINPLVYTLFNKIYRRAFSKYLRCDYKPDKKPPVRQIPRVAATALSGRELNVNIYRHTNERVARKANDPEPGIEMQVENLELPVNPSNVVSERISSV

[4] = molecular target: Muscarinic acetylcholine receptor M3 (Rattus norvegicus, UniProt P08483); experiment: Binding affinity for Muscarinic acetylcholine receptor was determined by using [3H]QNB as radioligand
Muscarinic acetylcholine receptor M3, sequence (P08483 whole entry): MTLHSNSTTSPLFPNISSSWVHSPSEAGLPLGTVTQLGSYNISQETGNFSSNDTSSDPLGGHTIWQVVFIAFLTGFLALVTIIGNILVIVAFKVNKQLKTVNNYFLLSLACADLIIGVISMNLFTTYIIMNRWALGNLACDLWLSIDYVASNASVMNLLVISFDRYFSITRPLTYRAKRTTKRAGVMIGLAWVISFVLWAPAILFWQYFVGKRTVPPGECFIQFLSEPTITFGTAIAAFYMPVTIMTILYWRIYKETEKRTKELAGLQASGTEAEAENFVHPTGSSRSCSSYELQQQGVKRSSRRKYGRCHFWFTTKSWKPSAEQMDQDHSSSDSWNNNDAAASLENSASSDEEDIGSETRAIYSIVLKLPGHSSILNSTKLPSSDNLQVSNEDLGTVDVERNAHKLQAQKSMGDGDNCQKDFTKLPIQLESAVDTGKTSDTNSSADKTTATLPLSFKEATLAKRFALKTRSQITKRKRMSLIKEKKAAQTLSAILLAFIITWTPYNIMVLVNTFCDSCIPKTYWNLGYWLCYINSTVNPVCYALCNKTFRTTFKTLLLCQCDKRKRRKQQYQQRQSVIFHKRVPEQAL

Mu-type opioid receptor = Mu-type opioid receptor (Homo sapiens, UniProt P35372); experiment: Binding affinity for Opioid receptor mu 1 was determined by using [3H]naloxone as radioligand
Mu-type opioid receptor, sequence (P35372 whole entry): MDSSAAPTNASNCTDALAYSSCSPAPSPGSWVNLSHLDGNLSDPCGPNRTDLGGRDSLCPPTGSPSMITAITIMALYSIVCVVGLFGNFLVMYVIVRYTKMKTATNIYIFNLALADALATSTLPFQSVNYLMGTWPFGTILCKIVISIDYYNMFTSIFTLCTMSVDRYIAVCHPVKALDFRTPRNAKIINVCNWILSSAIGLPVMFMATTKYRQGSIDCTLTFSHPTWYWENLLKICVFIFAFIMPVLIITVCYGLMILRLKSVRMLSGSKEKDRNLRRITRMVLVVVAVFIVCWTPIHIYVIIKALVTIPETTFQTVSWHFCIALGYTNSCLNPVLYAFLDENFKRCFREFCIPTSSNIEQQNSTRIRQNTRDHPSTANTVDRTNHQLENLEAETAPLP

[5] = molecular target: GABA-A receptor; anion channel; experiment: Displacement of [3H]flunitrazepam from GABA-A Benzodiazepine receptor; format: protein-complex assay
[6] = molecular target: Beta-2 adrenergic receptor (Canis lupus familiaris, UniProt P54833); experiment: Binding affinity for Beta adrenergic receptor was determined by using [3H]dihydroalprenolol as radioligand
Beta-2 adrenergic receptor, sequence (P54833 whole entry): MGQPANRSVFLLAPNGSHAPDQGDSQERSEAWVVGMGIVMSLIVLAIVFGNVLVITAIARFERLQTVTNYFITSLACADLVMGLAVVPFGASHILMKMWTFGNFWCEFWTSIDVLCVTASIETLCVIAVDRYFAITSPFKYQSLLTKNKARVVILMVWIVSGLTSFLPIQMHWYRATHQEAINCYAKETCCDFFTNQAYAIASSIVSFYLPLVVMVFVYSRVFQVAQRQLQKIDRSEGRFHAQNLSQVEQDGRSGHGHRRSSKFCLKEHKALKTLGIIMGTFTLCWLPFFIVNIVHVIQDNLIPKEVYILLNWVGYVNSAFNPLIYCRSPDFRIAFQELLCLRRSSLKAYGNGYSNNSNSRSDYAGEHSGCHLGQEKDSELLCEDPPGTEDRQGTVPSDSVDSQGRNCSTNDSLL

D(2) dopamine receptor = D(2) dopamine receptor (Homo sapiens, UniProt P14416); experiment: Binding affinity for Dopamine receptor D2 was determined by using [3H]spiperone as radioligand
D(2) dopamine receptor, sequence (P14416 whole entry): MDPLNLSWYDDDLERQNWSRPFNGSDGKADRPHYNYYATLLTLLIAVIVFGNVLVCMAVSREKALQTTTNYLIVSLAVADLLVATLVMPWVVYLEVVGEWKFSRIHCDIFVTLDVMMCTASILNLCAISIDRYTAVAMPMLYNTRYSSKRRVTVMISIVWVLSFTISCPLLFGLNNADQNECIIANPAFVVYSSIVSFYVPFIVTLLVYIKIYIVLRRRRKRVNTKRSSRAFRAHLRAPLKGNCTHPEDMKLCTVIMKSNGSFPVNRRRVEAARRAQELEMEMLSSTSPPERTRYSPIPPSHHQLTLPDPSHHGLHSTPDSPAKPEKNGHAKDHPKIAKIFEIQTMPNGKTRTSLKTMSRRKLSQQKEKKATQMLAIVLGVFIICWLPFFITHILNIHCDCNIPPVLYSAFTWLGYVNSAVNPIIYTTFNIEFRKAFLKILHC

[7] = molecular target: 5-hydroxytryptamine receptor 2A (Bos taurus, UniProt Q75Z89); experiment: Binding affinity for 5-hydroxytryptamine 2 receptor was determined by using [3H]ketanserin as radioligand
5-hydroxytryptamine receptor 2A, sequence (Q75Z89 whole entry): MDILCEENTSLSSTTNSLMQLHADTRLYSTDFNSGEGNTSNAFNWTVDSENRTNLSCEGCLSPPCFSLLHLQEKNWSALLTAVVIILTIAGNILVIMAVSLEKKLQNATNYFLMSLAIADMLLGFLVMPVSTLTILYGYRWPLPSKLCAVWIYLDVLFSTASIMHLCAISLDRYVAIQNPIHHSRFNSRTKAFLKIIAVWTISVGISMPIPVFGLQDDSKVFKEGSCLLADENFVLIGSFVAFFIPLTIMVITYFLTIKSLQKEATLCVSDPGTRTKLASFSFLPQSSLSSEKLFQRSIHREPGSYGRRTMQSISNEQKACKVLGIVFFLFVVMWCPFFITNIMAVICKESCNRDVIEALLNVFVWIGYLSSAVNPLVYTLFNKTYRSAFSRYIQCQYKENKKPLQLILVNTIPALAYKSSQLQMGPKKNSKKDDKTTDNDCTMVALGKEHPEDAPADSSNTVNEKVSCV

[8] = molecular target: 5-hydroxytryptamine receptor 3A; experiment: (§1) Binding affinity towards 5-hydroxytryptamine 3 receptor by displacement of [3H]2 in Neuroblastoma-Glioma NG-108-15 cells
[9] = molecular target: 5-hydroxytryptamine receptor 1B (Rattus norvegicus) (UniProt P28564); experiment: Binding affinity for 5-hydroxytryptamine 1B receptor was determined by using [3H]5-HT as radioligand
5-hydroxytryptamine receptor 1B (Rattus norvegicus), sequence (P28564 whole entry, looked up): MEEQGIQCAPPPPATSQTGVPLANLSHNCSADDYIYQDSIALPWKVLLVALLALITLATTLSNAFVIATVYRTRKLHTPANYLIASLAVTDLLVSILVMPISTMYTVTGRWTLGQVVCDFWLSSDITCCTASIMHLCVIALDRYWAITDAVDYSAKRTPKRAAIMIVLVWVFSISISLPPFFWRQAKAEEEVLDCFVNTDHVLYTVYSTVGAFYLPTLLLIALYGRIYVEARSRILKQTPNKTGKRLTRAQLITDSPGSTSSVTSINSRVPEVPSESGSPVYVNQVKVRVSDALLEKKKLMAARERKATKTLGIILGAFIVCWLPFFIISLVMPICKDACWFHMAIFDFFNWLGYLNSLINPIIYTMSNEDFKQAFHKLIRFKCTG

[10] = as §1
[11] = molecular target: T3, Serotonin 3 (5-HT3) receptor (Rattus norvegicus) (UniProt P35563+Q9JJ16); experiment: Serotonin receptor antagonist activity was measured as ability to block the serotonin-induced Bezold-Jarisch reflex in rats after iv administration of 2 ug/Kg; format: functional, organism-based
Summary of the method: (§2)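 Anaesthetic and strain not given; rats dosed iv with test compound via a right femoral vein cannula. Serotonin 100 μg kg-1 iv was given through the same route 1 min after drug. Inhibition of the serotonin-induced bradycardia (Bezold-Jarisch reflex) was scored.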

[12] = molecular target: T3, Serotonin 3 (5-HT3) receptor (Rattus norvegicus); experiment: Serotonin receptor antagonist activity was measured as ability to block the serotonin-induced Bezold-Jarisch reflex in rats after iv administration of 100 ug/Kg; format: functional, organism-based; summary of the method: as §2
[13] = molecular target: T3, Serotonin 3 (5-HT3) receptor (Rattus norvegicus); experiment: Serotonin receptor antagonist activity was measured as ability to block the serotonin-induced Bezold-Jarisch reflex in rats after iv administration of 20 ug/Kg; format: functional, organism-based; summary of the method: as §2
[14] = molecular target: T3, Serotonin 3 (5-HT3) receptor (Rattus norvegicus); experiment: Serotonin receptor antagonist activity was measured as ability to block the serotonin-induced Bezold-Jarisch reflex in rats after iv administration of 10 ug/Kg; format: functional, organism-based; conditions: in the assay text read “2 ug/Kg” for “10 ug/Kg”; summary of the method: as §2
[15] = molecular target: T3, Serotonin 3 (5-HT3) receptor (Rattus norvegicus); experiment: Serotonin receptor antagonist activity was measured as ability to block the serotonin-induced Bezold-Jarisch reflex in rats after iv administration of 5 ug/Kg; format: functional, organism-based; summary of the method: as §2

Sigma non-opioid intracellular receptor 1, sequence (Q99720 whole entry): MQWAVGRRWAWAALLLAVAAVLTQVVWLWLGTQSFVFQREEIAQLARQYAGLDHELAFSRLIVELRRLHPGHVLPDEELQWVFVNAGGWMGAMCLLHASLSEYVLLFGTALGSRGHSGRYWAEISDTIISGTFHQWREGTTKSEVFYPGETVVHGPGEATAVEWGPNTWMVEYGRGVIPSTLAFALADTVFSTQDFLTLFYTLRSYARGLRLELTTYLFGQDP
D(1A) dopamine receptor, sequence (Q61616 whole entry): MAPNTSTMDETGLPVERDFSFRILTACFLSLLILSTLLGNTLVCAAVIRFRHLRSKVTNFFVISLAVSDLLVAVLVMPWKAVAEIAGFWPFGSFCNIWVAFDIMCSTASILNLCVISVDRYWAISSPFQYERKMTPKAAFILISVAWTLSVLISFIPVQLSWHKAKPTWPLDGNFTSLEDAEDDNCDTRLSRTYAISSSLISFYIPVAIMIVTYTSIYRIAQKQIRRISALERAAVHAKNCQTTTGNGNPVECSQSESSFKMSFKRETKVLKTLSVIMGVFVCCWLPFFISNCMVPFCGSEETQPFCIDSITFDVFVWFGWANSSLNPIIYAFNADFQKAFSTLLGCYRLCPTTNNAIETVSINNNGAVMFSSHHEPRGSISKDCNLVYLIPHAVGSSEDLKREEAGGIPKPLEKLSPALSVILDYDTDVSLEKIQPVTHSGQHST

Cc1nc[nH]c1Cc1nc(-c2ccccc2)cs1
Ki [1]: > 1000 nM | Ki (D(1A) dopamine receptor): > 1000 nM | Ki [2]: > 1000 nM | Ki [3]: > 1000 nM | Ki [4]: > 1000 nM | Ki (Mu-type opioid receptor): > 1000 nM | Ki [5]: > 1000 nM | Ki [6]: > 1000 nM | Ki (D(2) dopamine receptor): > 1000 nM | Ki [7]: > 1000 nM | Ki [8]: 1.8 nM | Ki [9]: > 1000 nM

COc1ccccc1-c1csc(Cc2c[nH]cn2)n1
Ki [10]: 0.29 nM

Cc1[nH]cnc1Cc1nc(-c2ccc(Br)cc2)cs1
Ki [10]: 270 nM

Cc1[nH]cnc1Cc1nc(-c2ccccc2F)cs1
inhibition [11]: 66.4% | Ki [8]: 1.94 nM

N=C(N)NCCCOC(=O)c1c[nH]c2ccccc12
Ki [10]: 27 nM

COc1ccc(-c2csc(Cc3[nH]cnc3C)n2)cc1
Ki [10]: 390 nM

Cc1[nH]cnc1Cc1nc(-c2ccccc2O)cs1
Ki [10]: 1.5 nM

N=C(N)NCCCCOC(=O)c1c[nH]c2ccccc12
Ki [10]: 29 nM

c1ccc(-c2csc(Cc3c[nH]cn3)n2)cc1
Ki [10]: 1 nM

Cc1[nH]cnc1Cc1nc(-c2cccc(F)c2)cs1
Ki [10]: 3.7 nM

Cc1[nH]cnc1Cc1nc(-c2ccccc2)cs1
inhibition [11]: 10.7% | inhibition [12]: 100%

Cc1ccc(-c2csc(Cc3[nH]cnc3C)n2)cc1
Ki [10]: 110 nM

N=C(N)NCCOC(=O)c1c[nH]c2ccccc12
Ki [10]: 7.1 nM

CCOc1ccccc1-c1csc(Cc2[nH]cnc2C)n1
Ki [10]: 0.95 nM

Cc1[nH]cnc1Cc1nc(-c2ccccc2C(F)(F)F)cs1
Ki [10]: 61 nM

Cc1[nH]cnc1Cc1nc(-c2ccc(F)cc2)cs1
Ki [10]: 4.9 nM

Cc1[nH]cnc1Cc1nc(-c2cccc3cccnc23)cs1
inhibition [11]: 43% | inhibition [13]: 91.9% | Ki [8]: 1 nM

Cc1[nH]cnc1Cc1nc(-c2cccc(Br)c2)cs1
Ki [10]: 2 nM

Cc1nccn1CC1CCc2c(c3ccccc3n2C)C1=O (stereo unspecified)
inhibition [13]: 89.7%

N=C(N)NCc1nc(-c2c[nH]c3ccccc23)cs1
Ki [10]: 3.3 nM

CN1[C@@H]2CC[C@H]1C[C@@H](OC(=O)c1c[nH]c3ccccc13)C2
inhibition [14]: 77.5%

COc1cccc(-c2csc(Cc3[nH]cnc3C)n2)c1
Ki [10]: 2 nM

COc1ccc2ccccc2c1-c1csc(Cc2[nH]cnc2C)n1
Ki [10]: 400 nM

c1cnc2c(-c3csc(Cc4c[nH]cn4)n3)cccc2c1
Ki [10]: 0.31 nM

COc1c(-c2csc(Cc3[nH]cnc3C)n2)ccc2ccccc12
Ki [10]: 95 nM

COc1ccccc1-c1csc(Cc2[nH]cnc2C)n1
inhibition [11]: 57.9% | inhibition [12]: 100% | inhibition [15]: 88.5% | Ki [8]: 0.42 nM

COc1cccc(OC)c1-c1csc(Cc2[nH]cnc2C)n1
Ki [10]: 430 nM

Cc1[nH]cnc1Cc1nc(-c2c[nH]c3ccccc23)cs1
inhibition [12]: 45.2%

Cc1nc[nH]c1Cc1nc(-c2c[nH]c3ccccc23)cs1
Ki [8]: 12 nM

Cc1[nH]cnc1Cc1nc(-c2cccc(Cl)c2)cs1
Ki [10]: 0.88 nM

Cc1[nH]cnc1Cc1nc(-c2ccc(Cl)cc2)cs1
Ki [10]: 34 nM

Cc1ccccc1-c1csc(Cc2[nH]cnc2C)n1
Ki [10]: 8.7 nM

CN1[C@@H]2CC[C@H]1C[C@H](OC(=O)c1ccccc1)C2
Ki [10]: 329 nM

Reference: ChEMBL document CHEMBL1124975 (J Med Chem, 1990)
